According to ChEMBL document CHEMBL4152188, “Design, synthesis and biological evaluation of C(4) substituted monobactams as antibacterial agents against multidrug-resistant Gram-negative bacteria” (Eur J Med Chem, 2018):
≈ marks a conversion by molar mass, not a printed value.

Legend:
Type in all cases: functional
Escherichia coli [1] = assay: Antibacterial activity against extended-spectrum beta-lactamase producing Escherichia coli isolate 209285 after 18 hrs by CLSI broth microdilution method; settings: isolate 209285, 18 h
Escherichia coli [2] = assay: Selectivity index, ratio of MIC for against extended-spectrum beta-lactamase producing Escherichia coli isolate 208687 to MIC for extended-spectrum beta-lactamase producing Escherichia coli isolate 208687 in presence of BPL
Escherichia coli [3] = assay: Antibacterial activity against extended-spectrum beta-lactamase producing Escherichia coli isolate 106342 after 18 hrs by CLSI broth microdilution method; settings: isolate 106342, 18 h
Pseudomonas aeruginosa [4] = assay: Antibacterial activity against IMP-4 producing Pseudomonas aeruginosa isolate 209471 after 18 hrs in presence of BPL by CLSI broth microdilution method; settings: isolate 209471, 18 h
Summary of the method: (§1)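 CLSI broth microdilution against clinical isolates (ESBL E. coli, KPC-2 MDR K. pneumoniae, IMP-4 MDR P. aeruginosa; five per species). Iron limitation: Mueller-Hinton broth supplemented with 16 mg/liter 2,2'-bipyridyl to complex iron and induce iron uptake systems. Read-out: MIC.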

Klebsiella pneumoniae [5] = assay: Antibacterial activity against KPC-2 producing Klebsiella pneumoniae isolate 209632 after 18 hrs by CLSI broth microdilution method; settings: isolate 209632, 18 h
Pseudomonas aeruginosa [6] = assay: Selectivity index, ratio of MIC for against IMP-4 producing Pseudomonas aeruginosa isolate 212886 to MIC for against IMP-4 producing Pseudomonas aeruginosa isolate 212886 in presence of BPL
Pseudomonas aeruginosa [7] = assay: Antibacterial activity against IMP-4 producing Pseudomonas aeruginosa isolate 209321 after 18 hrs by CLSI broth microdilution method; settings: isolate 209321, 18 h
Escherichia coli [8] = assay: Selectivity index, ratio of MIC for against extended-spectrum beta-lactamase producing Escherichia coli isolate 106342 to MIC for extended-spectrum beta-lactamase producing Escherichia coli isolate 106342 in presence of BPL
Escherichia coli [9] = assay: Antibacterial activity against Escherichia coli isolate 210737 after 18 hrs in presence of BPL by CLSI broth microdilution method; settings: isolate 210737, 18 h; summary of the method: as §1
Pseudomonas aeruginosa [10] = assay: Antibacterial activity against IMP-4 producing Pseudomonas aeruginosa isolate 208247 after 18 hrs in presence of BPL by CLSI broth microdilution method; settings: isolate 208247, 18 h; summary of the method: as §1
Klebsiella pneumoniae [11] = assay: Antibacterial activity against KPC-2 producing Klebsiella pneumoniae isolate 209632 after 18 hrs in presence of BPL by CLSI broth microdilution method; settings: isolate 209632, 18 h; summary of the method: as §1
Klebsiella pneumoniae [12] = assay: Selectivity index, ratio of MIC for against KPC-2 producing Klebsiella pneumoniae isolate 212423 to MIC for against KPC-2 producing Klebsiella pneumoniae isolate 212423 in presence of BPL
Klebsiella pneumoniae [13] = assay: Selectivity index, ratio of MIC for against KPC-2 producing Klebsiella pneumoniae isolate 212229 to MIC for against KPC-2 producing Klebsiella pneumoniae isolate 212229 in presence of BPL
Escherichia coli [14] = assay: Antibacterial activity against extended-spectrum beta-lactamase producing Escherichia coli isolate 208687 after 18 hrs by CLSI broth microdilution method; settings: isolate 208687, 18 h
Pseudomonas aeruginosa [15] = assay: Selectivity index, ratio of MIC for against IMP-4 producing Pseudomonas aeruginosa isolate 208247 to MIC for against IMP-4 producing Pseudomonas aeruginosa isolate 208247 in presence of BPL
Pseudomonas aeruginosa [16] = assay: Antibacterial activity against IMP-4 producing Pseudomonas aeruginosa isolate 207272 after 18 hrs in presence of BPL by CLSI broth microdilution method; settings: isolate 207272, 18 h; summary of the method: as §1
Pseudomonas aeruginosa [17] = assay: Selectivity index, ratio of MIC for against IMP-4 producing Pseudomonas aeruginosa isolate 209471 to MIC for against IMP-4 producing Pseudomonas aeruginosa isolate 209471 in presence of BPL
Klebsiella pneumoniae [18] = assay: Antibacterial activity against KPC-2 producing Klebsiella pneumoniae isolate 209735 after 18 hrs in presence of BPL by CLSI broth microdilution method; settings: isolate 209735, 18 h; summary of the method: as §1
Klebsiella pneumoniae [19] = assay: Antibacterial activity against KPC-2 producing Klebsiella pneumoniae isolate 212423 after 18 hrs in presence of BPL by CLSI broth microdilution method; settings: isolate 212423, 18 h; summary of the method: as §1
Pseudomonas aeruginosa [20] = assay: Antibacterial activity against IMP-4 producing Pseudomonas aeruginosa isolate 212886 after 18 hrs in presence of BPL by CLSI broth microdilution method; settings: isolate 212886, 18 h; summary of the method: as §1
Klebsiella pneumoniae [21] = assay: Antibacterial activity against KPC-2 producing Klebsiella pneumoniae isolate 212229 after 18 hrs in presence of BPL by CLSI broth microdilution method; settings: isolate 212229, 18 h; summary of the method: as §1
Pseudomonas aeruginosa [22] = assay: Antibacterial activity against IMP-4 producing Pseudomonas aeruginosa isolate 209471 after 18 hrs by CLSI broth microdilution method; settings: isolate 209471, 18 h
Escherichia coli [23] = assay: Selectivity index, ratio of MIC for against extended-spectrum beta-lactamase producing Escherichia coli isolate 209285 to MIC for extended-spectrum beta-lactamase producing Escherichia coli isolate 209285 in presence of BPL
Pseudomonas aeruginosa [24] = assay: Antibacterial activity against IMP-4 producing Pseudomonas aeruginosa isolate 209321 after 18 hrs in presence of BPL by CLSI broth microdilution method; settings: isolate 209321, 18 h; summary of the method: as §1
Klebsiella pneumoniae [25] = assay: Selectivity index, ratio of MIC for against KPC-2 producing Klebsiella pneumoniae isolate 212232 to MIC for against KPC-2 producing Klebsiella pneumoniae isolate 212232 in presence of BPL
Klebsiella pneumoniae [26] = assay: Antibacterial activity against KPC-2 producing Klebsiella pneumoniae isolate 212232 after 18 hrs in presence of BPL by CLSI broth microdilution method; settings: isolate 212232, 18 h; summary of the method: as §1
Pseudomonas aeruginosa [27] = assay: Antibacterial activity against IMP-4 producing Pseudomonas aeruginosa isolate 207272 after 18 hrs by CLSI broth microdilution method; settings: isolate 207272, 18 h
Pseudomonas aeruginosa [28] = assay: Selectivity index, ratio of MIC for against IMP-4 producing Pseudomonas aeruginosa isolate 207272 to MIC for against IMP-4 producing Pseudomonas aeruginosa isolate 207272 in presence of BPL
Escherichia coli [29] = assay: Antibacterial activity against Escherichia coli isolate 210737 after 18 hrs by CLSI broth microdilution method; settings: isolate 210737, 18 h
Escherichia coli [30] = assay: Antibacterial activity against extended-spectrum beta-lactamase producing Escherichia coli isolate 212648 after 18 hrs in presence of BPL by CLSI broth microdilution method; settings: isolate 212648, 18 h; summary of the method: as §1
Escherichia coli [31] = assay: Selectivity index, ratio of MIC for against Escherichia coli isolate 210737 to MIC for Escherichia coli isolate 210737 in presence of BPL
Klebsiella pneumoniae [32] = assay: Antibacterial activity against KPC-2 producing Klebsiella pneumoniae isolate 209735 after 18 hrs by CLSI broth microdilution method; settings: isolate 209735, 18 h
Pseudomonas aeruginosa [33] = assay: Selectivity index, ratio of MIC for against IMP-4 producing Pseudomonas aeruginosa isolate 209321 to MIC for against IMP-4 producing Pseudomonas aeruginosa isolate 209321 in presence of BPL
Escherichia coli [34] = assay: Antibacterial activity against extended-spectrum beta-lactamase producing Escherichia coli isolate 212648 after 18 hrs by CLSI broth microdilution method; settings: isolate 212648, 18 h
Escherichia coli [35] = assay: Antibacterial activity against extended-spectrum beta-lactamase producing Escherichia coli isolate 208687 after 18 hrs in presence of BPL by CLSI broth microdilution method; settings: isolate 208687, 18 h; summary of the method: as §1
Escherichia coli [36] = assay: Antibacterial activity against extended-spectrum beta-lactamase producing Escherichia coli isolate 209285 after 18 hrs in presence of BPL by CLSI broth microdilution method; settings: isolate 209285, 18 h; summary of the method: as §1
Escherichia coli [37] = assay: Selectivity index, ratio of MIC for against extended-spectrum beta-lactamase producing Escherichia coli isolate 212648 to MIC for extended-spectrum beta-lactamase producing Escherichia coli isolate 212648 in presence of BPL
Klebsiella pneumoniae [38] = assay: Selectivity index, ratio of MIC for against KPC-2 producing Klebsiella pneumoniae isolate 209735 to MIC for against KPC-2 producing Klebsiella pneumoniae isolate 209735 in presence of BPL
Pseudomonas aeruginosa [39] = assay: Antibacterial activity against IMP-4 producing Pseudomonas aeruginosa isolate 208247 after 18 hrs by CLSI broth microdilution method; settings: isolate 208247, 18 h
Escherichia coli [40] = assay: Antibacterial activity against extended-spectrum beta-lactamase producing Escherichia coli isolate 106342 after 18 hrs in presence of BPL by CLSI broth microdilution method; settings: isolate 106342, 18 h; summary of the method: as §1
Klebsiella pneumoniae [41] = assay: Antibacterial activity against KPC-2 producing Klebsiella pneumoniae isolate 212229 after 18 hrs by CLSI broth microdilution method; settings: isolate 212229, 18 h
Klebsiella pneumoniae [42] = assay: Selectivity index, ratio of MIC for against KPC-2 producing Klebsiella pneumoniae isolate 209632 to MIC for against KPC-2 producing Klebsiella pneumoniae isolate 209632 in presence of BPL
Klebsiella pneumoniae [43] = assay: Antibacterial activity against KPC-2 producing Klebsiella pneumoniae isolate 212232 after 18 hrs by CLSI broth microdilution method; settings: isolate 212232, 18 h
Klebsiella pneumoniae [44] = assay: Antibacterial activity against KPC-2 producing Klebsiella pneumoniae isolate 212423 after 18 hrs by CLSI broth microdilution method; settings: isolate 212423, 18 h
Pseudomonas aeruginosa [45] = assay: Antibacterial activity against IMP-4 producing Pseudomonas aeruginosa isolate 212886 after 18 hrs by CLSI broth microdilution method; settings: isolate 212886, 18 h

MIC (Escherichia coli [1]): 32 µg/mL (≈ 44.6 µM) | MIC (Escherichia coli [3]): 16 µg/mL (≈ 22.3 µM) | MIC (Pseudomonas aeruginosa [4]): 64 µg/mL | MIC (Klebsiella pneumoniae [5]): 32 µg/mL (≈ 44.6 µM) | MIC (Pseudomonas aeruginosa [7]): 64 µg/mL (≈ 89.2 µM) | MIC (Escherichia coli [9]): > 64 µg/mL | MIC (Pseudomonas aeruginosa [10]): > 64 µg/mL | MIC (Klebsiella pneumoniae [11]): 4 µg/mL | MIC (Escherichia coli [14]): 32 µg/mL (≈ 44.6 µM) | MIC (Pseudomonas aeruginosa [16]): > 64 µg/mL | MIC (Klebsiella pneumoniae [18]): 4 µg/mL | MIC (Klebsiella pneumoniae [19]): 4 µg/mL | MIC (Pseudomonas aeruginosa [20]): > 64 µg/mL | MIC (Klebsiella pneumoniae [21]): 4 µg/mL | MIC (Pseudomonas aeruginosa [22]): 64 µg/mL (≈ 89.2 µM) | MIC (Pseudomonas aeruginosa [24]): 32 µg/mL | MIC (Klebsiella pneumoniae [26]): 4 µg/mL | MIC (Pseudomonas aeruginosa [27]): > 64 µg/mL | MIC (Escherichia coli [29]): > 64 µg/mL | MIC (Escherichia coli [30]): 16 µg/mL | MIC (Klebsiella pneumoniae [32]): 32 µg/mL (≈ 44.6 µM) | MIC (Escherichia coli [34]): 32 µg/mL (≈ 44.6 µM) | MIC (Escherichia coli [35]): 16 µg/mL | MIC (Escherichia coli [36]): 32 µg/mL | MIC (Pseudomonas aeruginosa [39]): > 64 µg/mL | MIC (Escherichia coli [40]): 8 µg/mL | MIC (Klebsiella pneumoniae [41]): 32 µg/mL (≈ 44.6 µM) | MIC (Klebsiella pneumoniae [43]): 32 µg/mL (≈ 44.6 µM) | MIC (Klebsiella pneumoniae [44]): 16 µg/mL (≈ 22.3 µM) | MIC (Pseudomonas aeruginosa [45]): > 64 µg/mL
SMILES: CC(C)C(O/N=C(\C(=O)N[C@@H]1C(=O)N(S(=O)(=O)O)[C@@H]1COC(=O)c1ccc(O)c(O)c1Cl)c1csc(N)n1)c1cc(=O)c(O)cn1O (stereo not given in full)
Selectivity Index (Escherichia coli [2]): 2 | Selectivity Index (Pseudomonas aeruginosa [6]): 1 - 2 | Selectivity Index (Escherichia coli [8]): 2 | Selectivity Index (Klebsiella pneumoniae [12]): 4 | Selectivity Index (Klebsiella pneumoniae [13]): 8 | Selectivity Index (Pseudomonas aeruginosa [15]): 1 - 2 | Selectivity Index (Pseudomonas aeruginosa [17]): 1 | Selectivity Index (Escherichia coli [23]): 1 | Selectivity Index (Klebsiella pneumoniae [25]): 8 | Selectivity Index (Pseudomonas aeruginosa [28]): 1 - 2 | Selectivity Index (Escherichia coli [31]): 1 - 2 | Selectivity Index (Pseudomonas aeruginosa [33]): 2 | Selectivity Index (Escherichia coli [37]): 2 | Selectivity Index (Klebsiella pneumoniae [38]): 8 | Selectivity Index (Klebsiella pneumoniae [42]): 8
